Data on 18 compounds can be found in ChEMBL document CHEMBL1136929 (J Med Chem, 2009).

The structures appear in SMILES notation. pIC50, pKi: −log10 of the molar value. Active and inactive are the calls of the source. No cut-off for these calls is given here.

Sequence of Cannabinoid receptor 1 (P21554 whole entry): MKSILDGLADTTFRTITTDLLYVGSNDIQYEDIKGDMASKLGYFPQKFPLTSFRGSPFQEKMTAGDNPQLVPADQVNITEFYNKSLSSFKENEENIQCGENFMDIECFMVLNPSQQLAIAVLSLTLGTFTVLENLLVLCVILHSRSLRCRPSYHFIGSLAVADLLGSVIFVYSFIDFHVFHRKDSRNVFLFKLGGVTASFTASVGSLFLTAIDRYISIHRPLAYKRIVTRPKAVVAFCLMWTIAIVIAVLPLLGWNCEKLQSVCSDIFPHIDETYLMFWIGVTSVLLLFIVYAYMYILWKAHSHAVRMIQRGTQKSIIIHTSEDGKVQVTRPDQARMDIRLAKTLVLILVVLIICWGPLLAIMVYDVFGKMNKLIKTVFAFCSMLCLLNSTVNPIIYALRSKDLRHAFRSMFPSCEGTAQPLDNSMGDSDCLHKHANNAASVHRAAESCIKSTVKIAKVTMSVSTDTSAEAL

The first experiment concerns Jurkat. Nature of the experiment: Cytotoxicity against human Jurkat cells at 10 uM after 48 hrs by WST1 assay in presence of AM630. It is filed as functional, cell-based.
Details: not given
The method, boiled down: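 Jurkat cells (2 × 10⁴ per well) in serum-free medium, after 2 h, exposed to compound (10 µM) together with CB2 antagonist AM630 (1 µM) for 48 h. Viability by WST-1 (60 min, 37 °C, A450) against solvent controls. Two experiments in triplicate.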
For `COc1ccc(C(=O)c2c(C)n(CCN3CCOCC3)c3cc(I)ccc23)cc1`, the outcome was inactive.

System in another experiment: not listed separately
Nature of the experiment: Cytotoxicity against human U87MG cells at 10 uM after 48 hrs by WST1 assay. It is filed as functional, U-87MG ATCC.
Details: not given
In short, it runs like this:
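U87MG cells (4 × 10³ per well) in serum-free medium, attached 24 h, then exposed to compound at 10 µM for 48 h (DMSO stock diluted in medium). Viability inhibition by WST-1 (60 min, 37 °C, A450) compared with solvent-treated controls.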
`CCCn1c(C)c(C(=O)c2cccc3ccccc23)c2ccccc21` yielded an Activity of 20%.

As to `CC1CCC(NC(=O)c2cc3cccnc3n(Cc3ccccc3)c2=O)CC1` (centres undefined), the Activity turned out to be 20%.

Another experiment has as its system Jurkat. Kind of experiment: Cytotoxicity against human Jurkat cells after 48 hrs by WST1 assay. It is filed as functional, cell-based.
Details: not given
In short, it runs like this: (§1)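 Jurkat (2 × 10⁴ per well, 2 h settling) or U87MG (4 × 10³ per well, 24 h attachment) cells in serum-free medium. Exposed to compound (0.1-10 µM; DMSO stocks diluted in medium) for 48 h. Viability read by WST-1 (60 min, 37 °C, A450) against solvent controls, blank-subtracted. IC50 is the concentration giving 50% of control absorbance. Three experiments in triplicate.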
The term pIC50 denotes the IC50 on a negative log10 scale, so that one unit is a factor of ten. A higher pIC50 goes with a small IC50. In turn, `CCCn1c(C)c(C(=O)c2cccc3ccccc23)c2ccccc21` had a pIC50 of 5.02.

As for `CC1CCC(NC(=O)c2cc3cccnc3n(Cc3ccccc3)c2=O)CC1` (centres undefined), the Activity entry was “Dose-dependent effect” and the pIC50 is 5.22.

System in a further experiment: not listed separately
Kind of experiment: Cytotoxicity against human U87MG cells after 48 hrs by WST1 assay. It is filed as functional, cell-based. Particulars: u-87mg atcc. In short, it runs like this:
as §1
(Tetrazolium assays rely on reduction of a dye to a coloured formazan, in cell work by metabolically active cells.)
Consider `CCCn1c(C)c(C(=O)c2cccc3ccccc23)c2ccccc21`, for which the IC50 result was “Not Active”.

Take `CC1CCC(NC(=O)c2cc3cccnc3n(Cc3ccccc3)c2=O)CC1` (centres undefined): the IC50 result is “Not Active”.

Another experiment deals with Cannabinoid receptor 2 (Homo sapiens, UniProt P34972). Kind of experiment: Displacement of [3H]CP-55940 from human recombinant CB2 receptor expressed in HEK293 cells. It is filed as cell-based.
Sequence of Cannabinoid receptor 2 (P34972 whole entry): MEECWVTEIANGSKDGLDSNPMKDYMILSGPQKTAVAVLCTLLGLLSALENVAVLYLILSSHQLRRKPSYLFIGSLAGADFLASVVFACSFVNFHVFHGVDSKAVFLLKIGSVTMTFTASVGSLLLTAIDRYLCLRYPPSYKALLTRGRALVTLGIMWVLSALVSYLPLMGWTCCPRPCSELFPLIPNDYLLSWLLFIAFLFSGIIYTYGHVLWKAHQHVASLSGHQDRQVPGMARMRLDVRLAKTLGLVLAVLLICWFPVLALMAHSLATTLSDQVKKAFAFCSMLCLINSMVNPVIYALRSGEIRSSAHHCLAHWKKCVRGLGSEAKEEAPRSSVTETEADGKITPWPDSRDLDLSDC
Details: not given
Usually pKi stands for the Ki on a negative log10 scale, so that one unit is a factor of ten. For `O=C(NC1CCCCC1)c1cc2cccnc2n(CCN2CCOCC2)c1=O`, the pKi was 8.10.

Regarding `CC1CCC(NC(=O)c2cc3cccnc3n(CCN3CCOCC3)c2=O)CC1` (centres undefined), the pKi was 8.72.

`O=C(NC1CCCCCC1)c1cc2cccnc2n(CCN2CCOCC2)c1=O`: the negative-log Ki (pKi) was 8.52.

On to `O=C(NCCc1ccc(F)cc1)c1cc2cccnc2n(Cc2ccccc2)c1=O`, for which the pKi is 7.16.

With `O=C(NC1CCCCC1)c1cc2cccnc2n(Cc2ccccc2)c1=O`, the pKi is 7.51.

As to `C[C@H]1CC[C@H](NC(=O)c2cc3cccnc3n(Cc3ccccc3)c2=O)CC1`, the pKi was 7.40.

Regarding `CC1CCC(NC(=O)c2cc3cccnc3n(Cc3ccc(F)cc3)c2=O)CC1` (centres undefined), the pKi is 9.05.

Take `O=C(NC1CCCCCC1)c1cc2cccnc2n(Cc2ccccc2)c1=O`: the pKi is 7.66.

Consider `CC1CCC(NC(=O)c2cc3cccnc3n(Cc3ccccc3)c2=O)CC1` (centres undefined), for which the pKi is 8.11.

In the case of `CCCC(C)(C)c1ccc2c(c1)OC(C)(C)[C@@H]1CC=C(C)C[C@@H]21`, the pKi was 8.52.

For the compound `C[C@H]1CC[C@H](NC(=O)c2cc3cccnc3n(Cc3ccc(F)cc3)c2=O)CC1`, the pKi was 8.05.

For the compound `C[C@H]1CC[C@@H](NC(=O)c2cc3cccnc3n(Cc3ccc(F)cc3)c2=O)CC1`, the pKi was 9.15.

`O=C(NC1CCCCCC1)c1cc2cccnc2n(Cc2ccc(F)cc2)c1=O`: the pKi is 9.15.

Turning to `O=C(NC1CCCCC1)c1cc2cccnc2n(Cc2ccc(F)cc2)c1=O`, the pKi was 8.66.

Turning to `C[C@H]1CC[C@@H](NC(=O)c2cc3cccnc3n(Cc3ccccc3)c2=O)CC1`, the pKi was 8.24.

As to `CCCCn1c(=O)c(C(=O)NC2CCCCC2)cc2cccnc21`, the pKi is 7.15.

A further experiment concerns the target Cannabinoid receptor 1 (Homo sapiens, UniProt P21554). Kind of experiment: Displacement of [3H]CP-55940 from human recombinant CB1 receptor expressed in HEK293 cells. It is filed as cell-based.
Details: not given
For orientation: In a radioligand displacement assay an active substance lowers the binding of a labelled ligand.
In the case of `O=C(NC1CCCCC1)c1cc2cccnc2n(CCN2CCOCC2)c1=O`, the pKi was 6.25.

As for `CC1CCC(NC(=O)c2cc3cccnc3n(CCN3CCOCC3)c2=O)CC1` (centres undefined), the pKi was 6.00.

For `O=C(NC1CCCCCC1)c1cc2cccnc2n(CCN2CCOCC2)c1=O`, the negative-log Ki (pKi) was 7.74.

Take `O=C(NCCc1ccc(F)cc1)c1cc2cccnc2n(Cc2ccccc2)c1=O`: the pKi was 5.16.

Turning to `O=C(NC1CCCCC1)c1cc2cccnc2n(Cc2ccccc2)c1=O`, the pKi was 6.25.

Regarding `C[C@H]1CC[C@H](NC(=O)c2cc3cccnc3n(Cc3ccccc3)c2=O)CC1`, the pKi was 5.28.

In the case of `CC1CCC(NC(=O)c2cc3cccnc3n(Cc3ccc(F)cc3)c2=O)CC1` (centres undefined), the pKi was 6.70.

With `O=C(NC1CCCCCC1)c1cc2cccnc2n(Cc2ccccc2)c1=O`, the negative-log Ki (pKi) is 6.02.

For `CC1CCC(NC(=O)c2cc3cccnc3n(Cc3ccccc3)c2=O)CC1` (centres undefined), the pKi is 5.80.

`C[C@H]1CC[C@H](NC(=O)c2cc3cccnc3n(Cc3ccc(F)cc3)c2=O)CC1`: the pKi is 6.52.

Take `C[C@H]1CC[C@@H](NC(=O)c2cc3cccnc3n(Cc3ccc(F)cc3)c2=O)CC1`: the pKi was 6.70.

In the case of `O=C(NC1CCCCCC1)c1cc2cccnc2n(Cc2ccc(F)cc2)c1=O`, the pKi is 8.02.

For the compound `O=C(NC1CCCCC1)c1cc2cccnc2n(Cc2ccc(F)cc2)c1=O`, the pKi is 7.25.

In the case of `C[C@H]1CC[C@@H](NC(=O)c2cc3cccnc3n(Cc3ccccc3)c2=O)CC1`, the pKi was 5.82.

`CCCCn1c(=O)c(C(=O)NC2CCCCC2)cc2cccnc21`: the pKi is 5.25.
